Source: ChEMBL document CHEMBL4138183, “Diselaginellin B, an Unusual Dimeric Molecule from Selaginella pulvinata, Inhibited Metastasis and Induced Apoptosis of SMMC-7721 Human Hepatocellular Carcinoma Cells” (J Nat Prod, 2017)
Active and inactive are the calls of the source. No cut-off for these calls is given here.

How the values were obtained:
SMMC-7721 [1] = assay: Induction of apoptosis in human SMMC7721 cells assessed as necrotic cells at 10 uM after 48 hrs by Annexin-V-FITC/propidium iodide staining based flow cytometric method (reference value: 0.82%); format: functional
SMMC-7721 [2] = assay: Antimetastatic activity against human SMMC7721 cells assessed as reduction in cell invasion at 2 uM after 48 hrs using crystal violet staining by matrigel based fluorescence microscopic analysis relative to control; format: functional
How it was run: (§1)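 Transwell invasion: filter (8 μm pore) coated with matrigel for 2 h at 37 °C; 2 × 10^4 cells seeded in serum-free RPMI on upper surface with test agent 48 h; 10% FBS medium in lower chamber. Non-invaded cells swabbed off; invaded cells crystal violet stained, counted in five random fields by fluorescence microscopy. Paclitaxel 100 nM positive control; means ± SD, n = 3.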

SMMC-7721 [3] = assay: Induction of apoptosis in human SMMC7721 cells assessed as live cells at 10 uM after 48 hrs by Annexin-V-FITC/propidium iodide staining based flow cytometric method (reference value: 95.75%); format: functional
SMMC-7721 [4] = assay: Induction of apoptosis in human SMMC7721 cells assessed as late apoptotic cells at 10 uM after 48 hrs by Annexin-V-FITC/propidium iodide staining based flow cytometric method (reference value: 1.17%); format: functional
SMMC-7721 [5] = assay: Induction of apoptosis in human SMMC7721 cells assessed as early apoptotic cells at 2.5 uM after 48 hrs by Annexin-V-FITC/propidium iodide staining based flow cytometric method (reference value: 2.27%); format: functional
SMMC-7721 [6] = assay: Down regulation of TSPAN8 mRNA expression in human SMMC7721 cells at 8 uM by RT-qPCR analysis; format: functional, cell-based
How it was run: (§2)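 Cells exposed to 8 μM; target mRNA quantified by RT-qPCR normalized to actin; means ± SD, n = 3.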

SMMC-7721 [7] = assay: Down regulation of COX1 mRNA expression in human SMMC7721 cells at 8 uM by RT-qPCR analysis; format: functional, cell-based; how it was run: as §2
SMMC-7721 [8] = assay: Induction of apoptosis in human SMMC7721 cells after 48 hrs by Annexin-V-FITC/propidium iodide staining based flow cytometric method; format: functional, cell-based
SMMC-7721 [9] = assay: Down regulation of CEACAM7 mRNA expression in human SMMC7721 cells at 8 uM by RT-qPCR analysis; format: functional, cell-based; how it was run: as §2
SMMC-7721 [10] = assay: Cytotoxicity against human SMMC7721 cells assessed as reduction in cell viability after 48 hrs by MTT assay; format: functional, cell-based; conditions: SMMC-7721, 48 h
How it was run: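 MTT viability: 5 × 10^4 cells/well seeded, cultured overnight, treated with graded concentrations 48 h; MTT (5 mg/mL stock) added 4 h, formazan dissolved in DMSO, absorbance read at 490 nm.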

SMMC-7721 [11] = assay: Upregulation of DLD mRNA expression in human SMMC7721 cells at 8 uM by RT-qPCR analysis; format: functional, cell-based; how it was run: as §2
SMMC-7721 [12] = assay: Down regulation of COX2 mRNA expression in human SMMC7721 cells at 8 uM by RT-qPCR analysis; format: functional, cell-based; how it was run: as §2
SMMC-7721 [13] = assay: Induction of apoptosis in human SMMC7721 cells assessed as necrotic cells at 2.5 uM after 48 hrs by Annexin-V-FITC/propidium iodide staining based flow cytometric method (reference value: 0.82%); format: functional
SMMC-7721 [14] = assay: Antimetastatic activity against human SMMC7721 cells assessed as reduction in cell invasion at 0.5 uM after 48 hrs using crystal violet staining by matrigel based fluorescence microscopic analysis relative to control; format: functional; how it was run: as §1
SMMC-7721 [15] = assay: Induction of apoptosis in human SMMC7721 cells assessed as late apoptotic cells at 2.5 uM after 48 hrs by Annexin-V-FITC/propidium iodide staining based flow cytometric method (reference value: 1.17%); format: functional
SMMC-7721 [16] = assay: Antimetastatic activity against human SMMC7721 cells assessed as reduction in cell invasion at 1 uM after 48 hrs using crystal violet staining by matrigel based fluorescence microscopic analysis relative to control; format: functional; how it was run: as §1
SMMC-7721 [17] = assay: Induction of apoptosis in human SMMC7721 cells assessed as live cells at 2.5 uM after 48 hrs by Annexin-V-FITC/propidium iodide staining based flow cytometric method (reference value: 95.75%); format: functional
SMMC-7721 [18] = assay: Cell cycle arrest in human SMMC7721 cells assessed as increase in G1 population at 2.5 to 5 uM after 48 hrs by propidium iodide staining based flow cytometric method; format: functional
How it was run: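 Cells exposed 48 h to 2.5 or 5 μM, PBS-washed, fixed in 70% ethanol at 4 °C overnight, centrifuged, RNase treated 37 °C 30 min, then PI stained 30 min in dark; G1/S/G2 distribution by flow cytometry; means ± SD, n = 3.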

SMMC-7721 [19] = assay: Induction of apoptosis in human SMMC7721 cells assessed as live cells at 5 uM after 48 hrs by Annexin-V-FITC/propidium iodide staining based flow cytometric method (reference value: 95.75%); format: functional
SMMC-7721 [20] = assay: Antimetastatic activity against human SMMC7721 cells assessed as reduction in cell migration at 0.5 to 2 uM after 48 hrs by crystal violet staining based fluorescence microscopic analysis; format: functional
How it was run: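 Migration through uncoated Transwell filter (8 μm pore): 2 × 10^4 cells in serum-free RPMI on upper side, treated 0.5, 1 or 2 μM for 48 h; lower chamber 10% FBS medium. Upper-surface cells removed by swab; underside cells crystal violet stained and scored in five random fields under fluorescence microscope. Paclitaxel 100 nM positive control; n = 3.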

SMMC-7721 [21] = assay: Induction of apoptosis in human SMMC7721 cells assessed as early apoptotic cells at 10 uM after 48 hrs by Annexin-V-FITC/propidium iodide staining based flow cytometric method (reference value: 2.27%); format: functional
SMMC-7721 [22] = assay: Down regulation of MAGP2 mRNA expression in human SMMC7721 cells at 8 uM by RT-qPCR analysis; format: functional, cell-based; how it was run: as §2
SMMC-7721 [23] = assay: Down regulation of NNMT mRNA expression in human SMMC7721 cells at 8 uM by RT-qPCR analysis; format: functional, cell-based; how it was run: as §2
SMMC-7721 [24] = assay: Induction of apoptosis in human SMMC7721 cells assessed as necrotic cells at 5 uM after 48 hrs by Annexin-V-FITC/propidium iodide staining based flow cytometric method (reference value: 0.82%); format: functional
SMMC-7721 [25] = assay: Induction of apoptosis in human SMMC7721 cells assessed as early apoptotic cells at 5 uM after 48 hrs by Annexin-V-FITC/propidium iodide staining based flow cytometric method (reference value: 2.27%); format: functional
SMMC-7721 [26] = assay: Induction of apoptosis in human SMMC7721 cells assessed as late apoptotic cells at 5 uM after 48 hrs by Annexin-V-FITC/propidium iodide staining based flow cytometric method (reference value: 1.17%); format: functional

`O=C1C=CC(=C(c2ccc(O)cc2)c2c(-c3ccc(O)cc3)ccc(CO)c2C#Cc2ccc(OCc3ccc(-c4ccc(O)cc4)c(C(=C4C=CC(=O)C=C4)c4ccc(O)cc4)c3C#Cc3ccc(O)cc3)cc2)C=C1` was tested, and the Activity (SMMC-7721 [1]) was 1.15%, the “fold change (FC)” value (SMMC-7721 [2]) was 0.39 and the Activity (SMMC-7721 [3]) was 47.83%. The Activity (SMMC-7721 [4]) was 29.8%, the Activity (SMMC-7721 [5]) was 5.4% and the Activity (SMMC-7721 [6]) was “Active”. The Activity (SMMC-7721 [7]) was “Active”, the Activity (SMMC-7721 [8]) was “Dose-dependent effect” and the Activity (SMMC-7721 [9]) was “Active”. For the same compound, the IC50 (SMMC-7721 [10]) was 9 µM, the Activity (SMMC-7721 [11]) was “Active” and the Activity (SMMC-7721 [12]) was “Active”. For the same compound, the Activity (SMMC-7721 [13]) was 0.89%, the “fold change (FC)” value (SMMC-7721 [14]) was 0.53 and the Activity (SMMC-7721 [15]) was 11.13%. For the same compound, the “fold change (FC)” value (SMMC-7721 [16]) was 0.42, the Activity (SMMC-7721 [17]) was 82.58% and the Activity (SMMC-7721 [18]) was “Active”. For the same compound, the Activity (SMMC-7721 [19]) was 58.59%, the Activity (SMMC-7721 [20]) was “Active” and the Activity (SMMC-7721 [21]) was 21.22%. The Activity (SMMC-7721 [22]) was “Active”, the Activity (SMMC-7721 [23]) was “Active” and the Activity (SMMC-7721 [24]) was 1.54%. The Activity (SMMC-7721 [25]) was 7.57% and the Activity (SMMC-7721 [26]) was 32.3%.
